The values below come from ChEMBL document CHEMBL1781963, “Discovery of novel hepatoselective HMG-CoA reductase inhibitors for treating hypercholesterolemia: a bench-to-bedside case study on tissue selective drug distribution” (Bioorg Med Chem Lett, 2011).

One data set addresses T1, OATP1B2 (Rattus norvegicus, UniProt Q9QZX8).
T1 sequence (Q9QZX8 whole entry): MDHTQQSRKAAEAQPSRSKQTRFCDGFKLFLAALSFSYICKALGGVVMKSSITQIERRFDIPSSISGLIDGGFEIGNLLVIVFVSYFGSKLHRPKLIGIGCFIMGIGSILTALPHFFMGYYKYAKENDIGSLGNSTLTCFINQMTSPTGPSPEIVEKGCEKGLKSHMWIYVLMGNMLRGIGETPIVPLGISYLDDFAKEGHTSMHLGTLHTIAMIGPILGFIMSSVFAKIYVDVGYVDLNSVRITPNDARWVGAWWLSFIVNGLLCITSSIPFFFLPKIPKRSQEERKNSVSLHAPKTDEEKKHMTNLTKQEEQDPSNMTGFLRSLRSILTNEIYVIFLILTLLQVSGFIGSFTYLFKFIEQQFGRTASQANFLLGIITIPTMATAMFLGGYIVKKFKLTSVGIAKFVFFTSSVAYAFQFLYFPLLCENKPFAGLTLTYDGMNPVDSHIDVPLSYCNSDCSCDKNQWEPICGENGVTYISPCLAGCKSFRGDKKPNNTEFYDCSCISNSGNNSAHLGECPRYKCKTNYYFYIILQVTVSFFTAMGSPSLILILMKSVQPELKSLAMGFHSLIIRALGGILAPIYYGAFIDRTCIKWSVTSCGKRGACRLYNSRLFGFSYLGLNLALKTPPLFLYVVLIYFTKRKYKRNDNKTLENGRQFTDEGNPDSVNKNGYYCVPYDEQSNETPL
Description: Drug uptake by rat hepatic OATP1B2 transporters expressed in CHO cells at 10 uM relative to wild type CHO cells. As to conditions: CHO cells expressing rat OATP1B2, read-out: FC. The class given is ADME, cell-based. The gist of the method:
(§1)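 Individual hepatic OATP transporters were over-expressed in CHO or HEK293 cells: rat rOatp1a1, rOatp1a4 and rOatp1b2, and human hOATP1B1, hOATP1B3 and hOATP2B1. Substrate uptake is expressed as fold difference relative to the wild-type parental line. Rosuvastatin/pravastatin served as positive control and midazolam as negative control in each assay.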

The next data set relates to Cavia porcellus. Kind of data set: Hypolipidemic activity in chow fed Hartley guinea pig assessed as reduction of LDL level administered orally for 7 days measured on day 8 after 2 hrs post dose. In kind it is functional. The conditions noted are these: po. The gist of the method:
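Guinea pigs were dosed daily for seven days and sacrificed 2 h after the final dose. Plasma LDL was measured and reported as mean ± SEM % change from the control group, n = 8/group.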

A further data set concerns the target T2, OATP1B3 (Homo sapiens, UniProt Q9NPD5).
T2 sequence (Q9NPD5 whole entry): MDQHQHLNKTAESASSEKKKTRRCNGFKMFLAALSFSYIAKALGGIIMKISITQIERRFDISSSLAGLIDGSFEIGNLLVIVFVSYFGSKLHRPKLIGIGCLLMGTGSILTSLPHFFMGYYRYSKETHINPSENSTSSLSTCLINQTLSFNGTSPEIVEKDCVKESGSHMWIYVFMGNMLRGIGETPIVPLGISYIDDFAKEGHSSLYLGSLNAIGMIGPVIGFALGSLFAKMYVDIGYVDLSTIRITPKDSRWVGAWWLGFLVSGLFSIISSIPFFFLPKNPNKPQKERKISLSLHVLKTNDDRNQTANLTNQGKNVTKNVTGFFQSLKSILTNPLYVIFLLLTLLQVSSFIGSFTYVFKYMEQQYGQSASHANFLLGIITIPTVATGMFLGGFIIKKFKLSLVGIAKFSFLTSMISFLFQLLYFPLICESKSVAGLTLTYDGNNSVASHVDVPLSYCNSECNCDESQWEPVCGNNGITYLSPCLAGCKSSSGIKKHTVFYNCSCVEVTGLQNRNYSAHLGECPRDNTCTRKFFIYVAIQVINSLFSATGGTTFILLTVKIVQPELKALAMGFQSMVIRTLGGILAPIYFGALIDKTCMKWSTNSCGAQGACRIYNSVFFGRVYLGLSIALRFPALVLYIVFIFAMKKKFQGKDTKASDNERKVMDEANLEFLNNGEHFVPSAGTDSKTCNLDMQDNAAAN
Description: Drug uptake by human hepatic OATP1B3 transporter expressed in HEK293 cells at 10 uM relative to wild-type HEK293 cells. The class given is ADME, cell-based. The conditions noted are these: HEK293 cells expressing OATP1B3, read-out: FC. The gist of the method: as §1

Data set [1] deals with Hepatocyte. Kind of data set: Drug uptake in sandwich-cultured rat hepatocytes assessed per mg of protein at 1 uM in presence of rifamycin SV. In kind it is ADME, cell-based. The gist of the method: (§2)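 Rat or human hepatocytes were cultured in sandwich configuration with a Matrigel overlay and compound uptake was measured. Active uptake was assessed by inhibition with the pan-OATP inhibitor rifamycin SV. Rosuvastatin/pravastatin served as positive control and midazolam as negative control.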

In another data set the target is T3, OATP2B1 (Homo sapiens, UniProt O94956).
T3 sequence (O94956 whole entry): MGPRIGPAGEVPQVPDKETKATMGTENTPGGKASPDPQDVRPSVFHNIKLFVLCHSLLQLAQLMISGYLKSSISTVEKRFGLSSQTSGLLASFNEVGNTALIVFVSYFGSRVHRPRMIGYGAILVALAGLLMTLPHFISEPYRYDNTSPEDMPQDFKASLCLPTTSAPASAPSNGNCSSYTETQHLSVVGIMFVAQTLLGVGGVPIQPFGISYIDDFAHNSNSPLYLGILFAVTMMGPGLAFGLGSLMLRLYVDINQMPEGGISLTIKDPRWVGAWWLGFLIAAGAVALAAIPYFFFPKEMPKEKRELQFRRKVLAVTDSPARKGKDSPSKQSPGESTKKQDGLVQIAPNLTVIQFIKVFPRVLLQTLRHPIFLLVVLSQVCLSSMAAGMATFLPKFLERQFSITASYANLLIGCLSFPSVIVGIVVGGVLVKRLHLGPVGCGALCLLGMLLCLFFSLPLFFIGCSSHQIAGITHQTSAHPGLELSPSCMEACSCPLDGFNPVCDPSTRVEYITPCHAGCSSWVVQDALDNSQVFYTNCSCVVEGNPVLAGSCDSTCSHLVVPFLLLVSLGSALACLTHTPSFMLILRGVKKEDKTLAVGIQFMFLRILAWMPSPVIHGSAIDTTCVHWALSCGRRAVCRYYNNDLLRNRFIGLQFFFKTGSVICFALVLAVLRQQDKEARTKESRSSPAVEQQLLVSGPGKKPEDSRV
Description: Drug uptake by human hepatic OATP2B1 transporter expressed in HEK293 cells at 1 uM relative to wild-type HEK293 cells. The class given is ADME, cell-based. As to conditions: HEK293 cells expressing human OATP2B1, read-out: FC. The gist of the method:
as §1

Data set [2] in a line: Fraction unbound in human plasma at 0.5 ug/ml. In kind it is ADME, cell-free. The gist of the method:
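Unbound fraction in rat, dog or human plasma, measured at a drug concentration of 0.5 μg/mL.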

Data set [3] relates to Hepatocyte. Kind of data set: Drug uptake in sandwich-cultured human hepatocytes assessed per mg of protein at 1 uM. The class given is ADME, cell-based. The gist of the method:
as §2

Structures are written as SMILES.

On to `O=C([O-])C[C@H](O)C[C@H](O)CCn1c(-c2ccc(F)cc2)nc(C(=O)NCc2cccc(F)c2)c1C1CC1.[Na+]`, for which the uptake ratio at 10 µM on OATP1B2 worked out at 1.7; on OATP1B3, 36.4. In addition, in the data set with Cavia porcellus, the ED50 came out at 5.9 mg/kg. Moreover, the values for the Drug uptake in the data set with Hepatocyte [1] and with Hepatocyte [3] were 100% and 1.5 pmol/min/mg, respectively. Moreover, the uptake ratio at 1 µM at OATP2B1 turned out to be 7.1. The same molecule registered a fraction unbound at 0.5 ug/ml in data set [2] of 0.29.

Take `Cc1ccc(CNC(=O)c2nn(-c3ccc(F)cc3)c(CC[C@@H](O)C[C@@H](O)CC(=O)O)c2C(C)C)cc1`: the uptake ratio at 10 µM on OATP1B2 turned out to be 2.6; at OATP1B3 it was 5. For the same molecule, in the data set with Cavia porcellus, the ED50 was determined as 3.6 mg/kg. The values for the Drug uptake in the data set with Hepatocyte [1] and with Hepatocyte [3] were 98% and 7.8 pmol/min/mg, respectively. Moreover, the uptake ratio at 1 µM on OATP2B1 was 2.1. Further, in data set [2], the unbound share (fraction unbound) at 0.5 ug/ml is 0.051.

On to `Cc1ncc2n1-c1ccc(Cl)cc1C(c1ccccc1F)=NC2` [MIDAZOLAM], for which the uptake ratio at 10 µM on OATP1B2 was determined as 1.3; on OATP1B3, 1.1. In addition, the uptake ratio at 1 µM at OATP2B1 was determined as 0.8.

Regarding `CC[C@H](C)C(=O)O[C@H]1C[C@H](O)C=C2C=C[C@H](C)[C@H](CC[C@@H](O)C[C@@H](O)CC(=O)O)[C@H]21` [PRAVASTATIN], the uptake ratio at 10 µM was 7 at OATP1B2 and 32.8 on OATP1B3. Besides, the ED50 in the data set on Cavia porcellus stood at 73.3 mg/kg.

With `CC(C)c1nc(N(C)S(C)(=O)=O)nc(-c2ccc(F)cc2)c1/C=C/[C@@H](O)C[C@@H](O)CC(=O)O` [ROSUVASTATIN], the 50% effective dose (ED50) in the data set on Cavia porcellus was 13.5 mg/kg. In addition, at OATP1B3, the uptake ratio at 10 µM worked out at 11.1. Besides, the Drug uptake in the data set on Hepatocyte [1] worked out at 97%; with Hepatocyte [3] it was 8 pmol/min/mg. The uptake ratio at 1 µM on OATP2B1 came out at 5.5. In data set [2], the fraction unbound at 0.5 ug/ml turned out to be 0.17.
